Data taken from ChEMBL document CHEMBL4346669, “Novel nannocystin A analogues as anticancer therapeutics: Synthesis, biological evaluations and structure-activity relationship studies” (Eur J Med Chem, 2019).

Columns and labels:
A549 [1] = experiment: Antiproliferative activity against human A549 cells assessed as reduction in cell viability measured after 72 hrs by MTT assay; assay type: functional, cell-based; conditions: Homo sapiens, A549, 72 h; read-out: IC50
Summary of the method: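 Cells seeded 5×10^3/well, cultured overnight, then exposed to 10, 1, 0.1, 0.01, 0.001 and 0.0001 µM (from 10 mM DMSO stocks diluted in medium; vehicle 1% DMSO PBS) for 72 h at 37 °C. Medium replaced with 0.5 mg/mL MTT for 4 h, formazan dissolved in DMSO, A570 read. IC50 as mean ± SD of three independent experiments.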

A549 [2] = experiment: Induction of apoptosis in human A549 cells assessed as early apoptotic cells at 60 nM after 24 hrs by Annexin-V FITC/propidium iodide staining based flow cytometric analysis; assay type: functional
Summary of the method: (§1)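 Time-course: A549 (2×10^5 cells/well, grown overnight) exposed to 60 nM for 6, 12 or 24 h; untreated control. Cells trypsinized, washed in cold PBS, stained 15 min with Annexin V-FITC in binding buffer, then PI, and read by flow cytometry; duplicate experiments.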

A549 [3] = experiment: Induction of apoptosis in human A549 cells assessed as increase in caspase9 expression by Western blot analysis; assay type: functional, cell-based
Summary of the method: (§2)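 A549 treated 30, 60 and 90 nM for 24 h; lysates normalized by BCA, 30 μg protein denatured in SDS buffer at 100 °C 8 min, SDS-PAGE, PVDF transfer, blocked in 5% milk/TBS-0.05% Tween 2 h, primary antibodies overnight at 4 °C, HRP anti-rabbit IgG 2 h, ECL detection; β-actin loading control.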

A549 [4] = experiment: Induction of apoptosis in human A549 cells assessed as necrotic cells at 60 nM after 12 hrs by Annexin-V FITC/propidium iodide staining based flow cytometric analysis (reference value: 1.28%); assay type: functional
A549 [5] = experiment: Induction of apoptosis in human A549 cells assessed as necrotic cells at 30 nM after 12 hrs by Annexin-V FITC/propidium iodide staining based flow cytometric analysis (reference value: 1.28%); assay type: functional
A549 [6] = experiment: Cell cycle arrest in human A549 cells assessed as accumulation at G2 phase at 60 nM after 24 hrs by propidium iodide/RNase A staining-based flow cytometric analysis (reference value: 30.02%); assay type: functional
A549 [7] = experiment: Induction of apoptosis in human A549 cells assessed as late apoptotic cells at 60 nM after 12 hrs by Annexin-V FITC/propidium iodide staining based flow cytometric analysis (reference value: 1.22%); assay type: functional
A549 [8] = experiment: Induction of apoptosis in human A549 cells assessed as necrotic cells at 60 nM after 24 hrs by Annexin-V FITC/propidium iodide staining based flow cytometric analysis; assay type: functional; summary of the method: as §1
A549 [9] = experiment: Induction of apoptosis in human A549 cells assessed as necrotic cells at 60 nM after 6 hrs by Annexin-V FITC/propidium iodide staining based flow cytometric analysis; assay type: functional; summary of the method: as §1
A549 [10] = experiment: Cell cycle arrest in human A549 cells assessed as accumulation at G2 phase at 30 nM after 24 hrs by propidium iodide/RNase A staining-based flow cytometric analysis (reference value: 30.02%); assay type: functional
A549 [11] = experiment: Induction of apoptosis in human A549 cells assessed as early apoptotic cells at 90 nM after 12 hrs by Annexin-V FITC/propidium iodide staining based flow cytometric analysis (reference value: 0.32%); assay type: functional
A549 [12] = experiment: Induction of apoptosis in human A549 cells assessed as early apoptotic cells at 60 nM after 12 hrs by Annexin-V FITC/propidium iodide staining based flow cytometric analysis (reference value: 0.32%); assay type: functional
MDA-MB-231 = experiment: Antiproliferative activity against human MDA-MB-231 cells assessed as reduction in cell viability measured after 72 hrs by MTT assay; assay type: functional, cell-based; conditions: MDA-MB-231, 72 h
Summary of the method: (§3)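 Cells seeded at 5×10^3 per well and cultured overnight, then exposed for 72 h at 37 °C to six concentrations from 10 µM down to 0.0001 µM (from 10 mM DMSO stock diluted in medium; vehicle 1% DMSO in PBS). MTT at 0.5 mg/mL was added for 4 h, formazan dissolved in DMSO, and A570 read. IC50 given as mean ± SD of three independent experiments.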

A549 [13] = experiment: Cell cycle arrest in human A549 cells assessed as accumulation at S phase at 30 nM after 24 hrs by propidium iodide/RNase A staining-based flow cytometric analysis (reference value: 12.57%); assay type: functional
A549 [14] = experiment: Induction of apoptosis in human A549 cells after 12 hrs by Annexin-V FITC/propidium iodide staining based flow cytometric analysis; assay type: functional, cell-based
MCF7 = experiment: Antiproliferative activity against human MCF7 cells assessed as reduction in cell viability measured after 72 hrs by MTT assay; assay type: functional, cell-based; conditions: MCF7, 72 h; summary of the method: as §3
A549 [15] = experiment: Induction of apoptosis in human A549 cells assessed as late apoptotic cells at 90 nM after 12 hrs by Annexin-V FITC/propidium iodide staining based flow cytometric analysis (reference value: 1.22%); assay type: functional
SH-SY5Y = experiment: Antiproliferative activity against human SH-SY5Y cells assessed as reduction in cell viability measured after 72 hrs by MTT assay; assay type: functional, cell-based; summary of the method: as §3
A549 [16] = experiment: Induction of apoptosis in human A549 cells assessed as increase in Bax protein expression by Western blot analysis; assay type: functional, cell-based; summary of the method: as §2
A549 [17] = experiment: Cell cycle arrest in human A549 cells assessed as accumulation at G1 phase at 60 nM after 24 hrs by propidium iodide/RNase A staining-based flow cytometric analysis (reference value: 57.41%); assay type: functional
A549 [18] = experiment: Cell cycle arrest in human A549 cells assessed as accumulation at G1 phase at 90 nM after 24 hrs by propidium iodide/RNase A staining-based flow cytometric analysis (reference value: 57.41%); assay type: functional
A549 [19] = experiment: Induction of apoptosis in human A549 cells assessed as viable cells at 60 nM after 12 hrs by Annexin-V FITC/propidium iodide staining based flow cytometric analysis (reference value: 97.18%); assay type: functional; conditions: A549, 12 h, read-out: Activity
A549 [20] = experiment: Induction of apoptosis in human A549 cells assessed as viable cells at 90 nM after 12 hrs by Annexin-V FITC/propidium iodide staining based flow cytometric analysis (reference value: 97.18%); assay type: functional; conditions: A549, 12 h, read-out: Activity
A549 [21] = experiment: Induction of apoptosis in human A549 cells assessed as late apoptotic cells at 60 nM after 24 hrs by Annexin-V FITC/propidium iodide staining based flow cytometric analysis; assay type: functional; summary of the method: as §1
A549 [22] = experiment: Induction of apoptosis in human A549 cells assessed as early apoptotic cells at 60 nM after 6 hrs by Annexin-V FITC/propidium iodide staining based flow cytometric analysis; assay type: functional; summary of the method: as §1
A549 [23] = experiment: Induction of apoptosis in human A549 cells assessed as viable cells at 30 nM after 12 hrs by Annexin-V FITC/propidium iodide staining based flow cytometric analysis (reference value: 97.18%); assay type: functional; conditions: A549, 12 h, read-out: Activity
A549 [24] = experiment: Cell cycle arrest in human A549 cells assessed as accumulation at G2 phase after 24 hrs by propidium iodide/RNase A staining-based flow cytometric analysis; assay type: functional
A549 [25] = experiment: Induction of apoptosis in human A549 cells assessed as early apoptotic cells at 30 nM after 12 hrs by Annexin-V FITC/propidium iodide staining based flow cytometric analysis (reference value: 0.32%); assay type: functional
A549 [26] = experiment: Induction of apoptosis in human A549 cells assessed as late apoptotic cells at 30 nM after 12 hrs by Annexin-V FITC/propidium iodide staining based flow cytometric analysis (reference value: 1.22%); assay type: functional

## COc1cc(C[C@H]2NC(=O)[C@H](C(C)C)N(C)C(=O)/C(C)=C/C[C@@H](OC)/C(C)=C/C=C/[C@@H](C)[C@@H](c3ccccc3)OC(=O)[C@H](C(C)C)NC2=O)ccc1O
A549 [1]
  IC50: 0.0202 µM
A549 [2]
  Activity: 3.48%
A549 [3]
  Activity: Dose-dependent effect
A549 [4]
  Activity: 10.19%
A549 [5]
  Activity: 9.87%
A549 [6]
  Activity: 40.8%
A549 [7]
  Activity: 20.03%
A549 [8]
  Activity: 13.07%
A549 [9]
  Activity: 2.3%
A549 [10]
  Activity: 37.66%
A549 [11]
  Activity: 3.55%
A549 [12]
  Activity: 3.55%
MDA-MB-231
  IC50: 0.0125 µM
A549 [13]
  Activity: 13.21%
A549 [14]
  Activity: Dose-dependent effect
MCF7
  IC50: 0.015 µM
A549 [15]
  Activity: 28.22%
SH-SY5Y
  IC50: 0.0096 µM
A549 [16]
  Activity: Dose-dependent effect
A549 [17]
  Activity: 44.44%
A549 [18]
  Activity: 37.81%
A549 [19]
  viability at 0.06 µM: 66.2%
A549 [20]
  viability at 0.09 µM: 55.4%
A549 [21]
  Activity: 29.03%
A549 [22]
  Activity: 0.34%
A549 [23]
  viability at 0.03 µM: 75.3%
A549 [24]
  Activity: Dose-dependent effect
A549 [25]
  Activity: 1.21%
A549 [26]
  Activity: 13.6%
